What was measured:
L1210 [1] = assay: In vitro inhibitory effect on growth of L1210 leukemia cells; type: functional; settings: Mus musculus, read-out: ID50 (the source's name)
Procedure, shortened: (§1)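 Suspension cells in RPMI-1640 with 10% FBS and 20 mM Hepes were seeded at 1 × 10^5 cells/mL. Filter-sterilized compound was added in duplicate at log concentrations 1 × 10^-10 to 1 × 10^-4 M. After 48 h at 37 °C, cells were Coulter-counted. ID50 is 50% growth inhibition versus untreated controls, averaged over two to three determinations.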

[2] = tested on: Lewis lung carcinoma cell line; assay: In vitro inhibitory effect on growth of lewis lung carcinoma cells; type: functional; settings: Mus musculus, read-out: ID50 (the source's name)
Procedure, shortened: (§2)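 Monolayers were seeded at 2.5 × 10^4 cells/well and grown 24 h at 37 °C, 5% CO2. Lewis lung cells were kept in RPMI-1640 with 5% fetal calf serum; B16 cells in MEM with 10% FCS, nonessential amino acids, 1 mM pyruvate and vitamins. Medium was replaced with compound at log concentrations 1 × 10^-10 to 1 × 10^-4 M. After 72 h, cells were PBS-washed, trypsinized and Coulter-counted. ID50 is 50% growth inhibition versus controls, averaged over two to three determinations.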

Vaccinia virus = assay: In vitro antiviral activity against vaccinia virus in Vero cells.; type: functional; settings: Orthopoxvirus vaccinia, read-out: ED50 (the source's name)
P388 [3] = assay: In vitro inhibitory effect on growth of P388 leukemia cells; type: functional; settings: Mus musculus, read-out: ID50 (the source's name); procedure, shortened: as §1
Vero = assay: Maximum tolerated concentration against Vero cells.; type: functional, Chlorocebus sabaeus
Procedure, shortened: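 Single uninfected confluent Vero monolayer wells were exposed alongside the antiviral wells, final 5 × 10^-6 to 5 × 10^-3 M, for 72 h at 37 °C, 5% CO2. Cytotoxicity was any microscopically visible change in morphology or monolayer density (lysis, rounding, detachment). MTC is the […].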

Measles morbillivirus = assay: In vitro antiviral activity against measles virus in Vero cells; type: functional; settings: read-out: ED50 (the source's name)
Procedure, shortened: (§3)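 Confluent Vero monolayers (4 × 10^4 cells/well, grown 24 h at 37 °C in EMEM with 10% newborn bovine serum) were infected with virus: HSV-2 at 100, measles at 100, para-3 at 60 TCID50/well. After 30 min adsorption at 37 °C, compound was added in seven 0.5-log steps, final 5 × 10^-6 to 5 × 10^-3 M (active ones 5 × 10^-7 to 5 × 10^-4 M), duplicate wells.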

Human alphaherpesvirus 2 = assay: In vitro antiviral activity against herpes simplex virus type 2 (HSV-2) in Vero cells.; type: functional; settings: Human alphaherpesvirus 2, Vero; read-out: ED50 (the source's name); procedure, shortened: as §3
B16 = assay: In vitro inhibitory effect on growth of B16 melanoma cells; type: functional; settings: Mus musculus, read-out: ID50 (the source's name); procedure, shortened: as §2
Human respirovirus 3 = assay: In vitro antiviral activity against parainfluenza type 3 virus in Vero cells.; type: functional; settings: Human respirovirus 3, Vero; read-out: ED50 (the source's name); procedure, shortened: as §3
P388 [4] = assay: In vitro inhibitory effect on growth of P388 leukemia cells.; type: functional; settings: Mus musculus, read-out: ID50 (the source's name); procedure, shortened: as §1
[5] = In vitro inhibitory effect on growth of […] cells.; type: functional; settings: Mus musculus; read-out: ID50 (the source's name); procedure, shortened: as §2
[6] = tested on: Lewis lung carcinoma cell line; assay: In vitro inhibitory effect on growth of lewis lung carcinoma cells.; type: functional; settings: Mus musculus, read-out: ID50 (the source's name); procedure, shortened: as §2
L1210 [7] = assay: In vitro inhibitory effect on growth of L1210 leukemia cells.; type: functional; settings: Mus musculus, read-out: ID50 (the source's name); procedure, shortened: as §1
P388 [8] = assay: In vitro inhibitory effect on growth of P388 leukemia cell; type: functional; settings: Mus musculus, read-out: ID50 (the source's name); procedure, shortened: as §1

| Structure (SMILES) | IC50 (L1210 [1]) [µM] | IC50 [2] [µM] | EC50 (Vaccinia virus) [µM] | IC50 (P388 [3]) [µM] | MTC (Vero) [mM] | EC50 (Measles morbillivirus) [µM] | EC50 (Human alphaherpesvirus 2) [µM] | IC50 (B16) [µM] | EC50 (Human respirovirus 3) [µM] | IC50 (P388 [4]) [µM] | IC50 [5] [µM] | IC50 [6] [µM] | IC50 (L1210 [7]) [µM] | IC50 (P388 [8]) [µM] |
| --- | --- | --- | --- | --- | --- | --- | --- | --- | --- | --- | --- | --- | --- | --- |
| NC(=O)c1[nH]nc(C2O[C@H](COP(=O)(O)O)[C@H](O)[C@@H]2O)c1O (some centres not stated) | 0.0027 | 0.005 | 4 | 0.001 | >5 | 20 | 23 | 0.24 | 6.3 | – | – | – | – | – |
| N#CC1NN=C([C@@H]2O[C@H](CO)[C@@H](O)[C@H]2O)C1=O (some centres not stated) | 13 | 28 | 5000 | 45 | >5 | 5000 | > 5000 | 72 | > 5000 | – | – | – | – | – |
| NC(=O)C1NN=C([C@@H]2O[C@H](CO)[C@@H](O)[C@H]2O)C1=O (some centres not stated) | 0.0032 | 0.0018 | 2.8 | 0.0033 | 1.6 | 9.6 | 20 | 0.063 | 3 | – | – | – | – | – |
| NC(=O)c1[nH]nc(C2O[C@@H](COP(=O)(O)OP(=O)(O)OC[C@H]3OC(n4cnc5c(N)ncnc54)[C@H](O)[C@@H]3O)[C@H](O)[C@@H]2O)c1O (some centres not stated) | – | – | 9 | – | 5 | 16 | 10 | – | 5 | 0.0088 | 0.6 | 0.0048 | 0.004 | – |
| COc1c([C@@H]2O[C@H](CO)[C@@H](O)[C@H]2O)n[nH]c1C(N)=O | 29 | – | 2800 | 40 | >5 | > 5000 | > 5000 | – | > 5000 | – | – | – | – | – |
| NC(=O)c1[nH]nc(C2OC3COP(=O)(O)O[C@@H]3[C@@H]2O)c1O (some centres not stated) | 2.5 | 1.7 | 250 | 4.4 | >5 | > 5000 | 130 | 6.3 | 500 | – | – | – | – | – |
| N/C(=N/O)c1[nH]nc([C@@H]2O[C@H](CO)[C@@H](O)[C@H]2O)c1OCc1ccccc1 | > 100 | – | > 5000 | > 100 | >5 | > 5000 | > 5000 | – | > 5000 | – | – | – | – | – |
| NC(=O)c1[nH]nc([C@@H]2O[C@H](COP(=O)([O-])[O-])[C@@H](O)[C@H]2O)c1OCc1ccccc1.[Na+].[Na+] | 130 | – | > 5000 | 94 | >5 | > 5000 | > 5000 | – | > 5000 | – | – | – | – | – |
| NC(=O)c1ncn([C@@H]2O[C@H](CO)[C@@H](O)[C@H]2O)n1 [RIBAVIRIN] | – | – | 90 | – | >5 | 99 | 190 | – | 160 | – | – | – | – | – |
| COc1c([C@@H]2O[C@H](CO)[C@@H](O)[C@H]2O)nn(C)c1C(N)=O | > 100 | – | 5000 | – | 5 | > 5000 | 3200 | – | > 5000 | – | – | – | – | > 100 |
| CCOP(=O)(O)OC[C@H]1O[C@@H](C2=NNC(C(N)=O)C2=O)[C@H](O)[C@@H]1O (some centres not stated) | 0.0039 | 0.0007 | 26 | 0.0032 | >5 | 97 | 590 | 0.23 | 80 | – | – | – | – | – |
| COP(=O)(OC)OC[C@H]1O[C@@H](C2=NNC(C(N)=O)C2=O)[C@H](O)[C@@H]1O (some centres not stated) | 0.0058 | 0.01 | 280 | 0.012 | >5 | 1400 | > 5000 | 2.3 | 1000 | – | – | – | – | – |
| NC(=O)c1[nH]nc([C@@H]2O[C@H](CO)[C@@H](O)[C@H]2O)c1OCc1ccccc1 | 75 | – | > 5000 | 62 | >5 | 1300 | > 5000 | – | > 5000 | – | – | – | – | – |
| NC(=S)c1[nH]nc([C@@H]2O[C@H](CO)[C@@H](O)[C@H]2O)c1OCc1ccccc1 | > 100 | > 100 | 2100 | > 100 | >5 | 500 | 2800 | > 100 | > 5000 | – | – | – | – | – |
| CN1N=C([C@@H]2O[C@H](CO)[C@@H](O)[C@H]2O)C(=O)C1C(N)=O (some centres not stated) | 15 | – | 1600 | 17 | >5 | > 5000 | > 5000 | – | > 5000 | – | – | – | – | – |
| N=C(N)C1NN=C([C@@H]2O[C@H](CO)[C@@H](O)[C@H]2O)C1=O (some centres not stated) | 79 | 89 | > 5000 | > 100 | >5 | 5000 | 3100 | > 100 | – | – | – | – | – | – |
